Screening data (PubChem BioAssay)
Jurkat NFkB inh: inhibitors of induced NF-kB luciferase reporter, primary screen, TCR NF-kB activation inhibitor project, cell-based, luminescence, uHTS; Jurkat, PMA/ionomycin-induced NF-kB luciferase reporter; inhibition, % at 4 µM; hit rate 0.53% among 330,000; in the data active = inhibition above about 50%
Mdm2 MdmX PPI: inhibitors of human Mdm2-MdmX association, primary screen, cell-based, luminescence, split luciferase, SaOS-2, uHTS | SaOS-2 split-luciferase Mdm2/MdmX complementation | Protein Mdm4 (Homo sapiens) + E3 ubiquitin-protein ligase Mdm2 (Homo sapiens), … | AID 485346, 2010 | inhibition, % at 8 µM | hit rate 3% among 330,000;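 active = inhibition of at least 50% at 8 µM in the primary screen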
IMP-1 inhibitor: IMP-1 metallo-beta-lactamase inhibitors, primary screen, biochemical, epi-absorbance readout, Pseudomonas aeruginosa enzyme | metallo-beta-lactamase IMP-1 (Pseudomonas aeruginosa) | purified IMP-1, nitrocefin hydrolysis, epi-absorbance fluorescence | inhibition, % at 5.6 µM | hit rate 0.45% among 290,000 | AID 1556, 2009;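 active = inhibition above the mean plus 3 SD of all compounds in the same screening run, cut at about 4.5% in these data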;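 note: 0% = IMP-1 with DMSO and 100% = DMSO wells lacking enzyme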
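Material – recombinant IMP-1 enzyme, purified · Amount – IMP-1 0.2 nM before substrate addition · Medium – HEPES buffer pH 7.1 with ZnSO4 and Brij 35 · Timing – 25 °C, 15 min preincubation, 25 min reaction · Measured by – plate fluorescence quenching by hydrolysis product, ex 480/em 530 nm · Read-out – percent enzyme inhibition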
aSyn UTR inh: MLPCN primary screen, SNCA 5' untranslated region. hit rate 0.82% among 300,000. AID 1813, 2009. alpha-synuclein 5'UTR reporter, inhibitor activity. inhibition, % (tested at 7.5 µM); in the data active = inhibition above about 60%;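 note: H4 neuroglioblastoma cells stably carrying SNCA 5'UTR luciferase fusion; 0% = DMSO wells and 100% = positive control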
697 NFkB inh: inhibitors of PMA/ionomycin-induced NF-kB reporter, 697 cells, primary screen, B-cell NF-kB inhibitor project, cell-based, luminescence, uHTS; 697 B-cell NF-kB luciferase reporter, 16 h; inhibition, % at 4 µM; hit rate 0.33% among 330,000; AID 435022, 2010; in the data active = inhibition above about 35%
VIM-2 inh: VIM-2 metallo-beta-lactamase inhibitors, primary screen, biochemical, epi-absorbance readout, Pseudomonas aeruginosa enzyme; AID 1527, 2009; inhibition, % at 5.6 µM; hit rate 0.89% among 290,000; purified VIM-2, nitrocefin hydrolysis, epi-absorbance fluorescence;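 active = inhibition above the mean of all tested compounds plus 3 SD, cutoff set per screening run, cut at about 7.5% in these data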;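 note: red hydrolysis product quenches plate fluorescence so inhibitors raise well fluorescence; 0% = enzyme with DMSO and 100% = DMSO without enzyme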
Mdm2-MdmX conf: Mdm2-MdmX complex disruptors, retested hits, confirmation, luminescence, single concentration. shares compounds with Mdm2 MdmX PPI. Mdm2-MdmX binding, luminescent assay. hit rate 55% among 10,000. inhibition, % at 8 µM; in the data active = inhibition above about 40%
FLuc counter: full-length luciferase signal inhibition, confirmation, counter-screen for Mdm2/MdmX interaction inhibitor project, cell-based, single concentration, SaOS-2; hit rate 77% among 6,200; shares compounds with Mdm2 MdmX PPI; AID 504607, 2011; inhibition, % at 8 µM; SaOS-2 full-length luciferase counterscreen, luminescence;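 active = mean inhibition at 8 µM reaching about 37%, which flags the compound as non-specific, limit read from the data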;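 note: p53-null SaOS-2 cells with luciferase driven by a doxycycline-inducible promoter; compound on cells about two nights before reading with doxycycline added after day one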
Starred values were filed as active, the others as inactive; . = not tested or not shown. Hits are enriched below; roughly 4.7% of the tested compounds scored in any of these assays.

SMILES | Jurkat NFkB inh | Mdm2 MdmX PPI | IMP-1 inhibitor | aSyn UTR inh | 697 NFkB inh | VIM-2 inh | Mdm2-MdmX conf | FLuc counter
O=C(Nc1cccc(Br)c1)c1ccc(OC2CSC2)cc1 | -89 | -120 | -3 | -198 | -30 | -3 | . | .
Cc1oc(-c2ccc(Cl)cc2)nc1CSCC(=O)NC1CCN(Cc2ccccc2)CC1 | 29 | 39 | -2 | 22 | -37 | 1 | . | .
N#C/C(=C(/O)c1ccc([N+](=O)[O-])s1)c1nc2ccccc2[nH]1 | -23 | 89* | -2 | -38 | -50 | -4 | 83* | 68*
CN(C)CCCNC(=O)c1ccc(-c2cc(O)c3ncccc3c2)cc1 | 23 | 55* | . | . | -16 | . | 34 | 55*
CCOC(=O)c1cc(-c2ccccc2)nc2nc(N(CC)CC)sc12 | 3 | 22 | -5 | 35 | 16 | -3 | . | .
Cc1ccc(NC(=O)N2CCc3ccccc32)cc1 | -131 | -162 | -4 | -18 | -248 | -2 | . | .
COc1cccc(C(=O)Nc2ccc3[nH]ncc3c2)c1 | -70 | 9 | -3 | -76 | -45 | -2 | . | .
O=[N+]([O-])c1cc(S(=O)(=O)Nc2cccc(Cl)c2)ccc1N/N=C/c1ccc(N2CCOCC2)cc1 | -9 | 84* | -2 | 8 | -11 | -1 | 3 | .
O=C1/C(=C/c2ccc([N+](=O)[O-])cc2)C=C(c2ccccc2)N1c1ccc(O)cc1 | 14 | 61* | -5 | 16 | 15 | -3 | 58* | 52*
COc1ccc(C2CC(c3ccc4ccccc4c3)=NN2C(=O)CNC2CCCCC2)cc1 (configuration not stated) | 3 | 62* | 0 | -13 | -8 | 1 | 28 | .
NC(N)=N/N=C/c1ccc(Br)cc1 | 49 | 54* | -4 | -8 | -3 | -1 | 58* | 57*
COc1cc2cncc(Cc3ccc(Cl)cc3)c2cc1OC | 17 | 69* | . | . | -40 | . | 65* | 26
CCOc1cc(C=C2C(=O)c3ccccc3C2=O)ccc1OCC(=O)Nc1ccc(C)cc1 | -1 | 5 | -3 | -61 | 11 | -1 | . | .
CC(/C=N/NC(=O)CNc1n[nH]c(=O)[nH]c1=O)c1ccccc1 (configuration not stated) | 8 | 16 | -2 | 8 | 8 | -4 | . | .
CC1CC1C(=O)Nc1ccc(S(=O)(=O)N2CCCCC2)cc1 (configuration not stated) | 5 | -5 | . | . | -16 | . | . | .
CCc1nc(Sc2nnnn2-c2ccccc2)c2c3c(sc2n1)CCCC3 | -2 | 93* | 0 | -49 | -4 | 2 | 84* | 52*
Cc1cc(SCc2ccc(Br)cc2)nc(=O)[nH]1 | 0 | -7 | -2 | -28 | -9 | -5 | . | .
CN(C)c1ccc(N=Cc2ccco2)cc1 | -103 | -14 | -3 | . | -75 | -4 | . | .
CN(C)CC1CCCCC1C1(O)c2ccccc2CSc2sccc21 (configuration not stated) | -15 | 61* | -3 | 16 | 3 | -1 | 55* | 54*
CC(CCc1ccc(O)cc1)NCCC(c1ccccc1)c1ccccc1 (configuration not stated) | -4 | 51* | -1 | 9 | -13 | 0 | 29 | .
CCOC(=O)c1ccc(Nc2cc(C)nc(-c3ccccc3)n2)cc1 | 35 | 56* | -2 | -213 | -73 | -2 | 66* | 57*
N#Cc1c(-c2ccc(F)cc2)cc(-c2cccnc2)nc1N | -6 | 13 | 0 | 6 | -1 | -3 | . | .
Cc1ccc(C(=O)/C=C/c2c[nH]c3ccccc23)cc1 | -21 | -75 | -4 | -237 | -79 | 0 | . | .
Cn1nc(C(F)(F)F)c(/C=N/OC(=O)c2ccccc2Cl)c1SCc1ccccc1Cl | 2 | 55* | 0 | 37 | -1 | -5 | 15 | .
O=c1[nH]c(CN2CCN(c3ccccc3)CC2)nc2scc(-c3ccccc3)c12 | -5 | 72* | -1 | 39 | -76 | -3 | 73* | 54*
SMILES | Jurkat NFkB inh | Mdm2 MdmX PPI | IMP-1 inhibitor | aSyn UTR inh | 697 NFkB inh | VIM-2 inh | Mdm2-MdmX conf | FLuc counter
Cc1ccc(OCCN2CCN(CC(O)Cn3c4ccccc4c4ccccc43)CC2)cc1 (configuration not stated) | 7 | 85* | -4 | 22 | 0 | -1 | 27 | .
O=C(CCS(=O)(=O)c1ccccc1)NCc1ccccc1 | 15 | -14 | 0 | 6 | -5 | -1 | . | .
CC(=O)N1N=C(c2ccccc2)CC1c1cn(Cc2ccccc2)c2ccccc12 (configuration not stated) | 14 | 59* | -2 | 0 | -17 | -3 | 51* | 47*
C=CCn1cc(CN2CCC(C(=O)Nc3cccc(-c4cccc(Cl)c4)c3)CC2)c(C)n1 | 10 | 81* | 0 | 18 | 1 | 2 | 13 | .
Cn1c(SCC(=O)N2CCOCC2)nnc1-c1ccco1 | -11 | -18 | 2 | -5 | 1 | -1 | . | .
CC(=O)c1ccc(OCCCC(=O)NNC(=O)c2ccccn2)cc1 | 9 | 63* | . | . | 25 | . | 6 | .
O=S(=O)(c1c(F)cccc1F)C1CCN(S(=O)(=O)c2ccc3c(c2)OCCO3)CC1 | 6 | -3 | . | . | -23 | . | . | .
COc1ccc(C(=O)Nc2ccc(N3CCOCC3)cc2)cc1S(=O)(=O)N1CCOCC1 | 0 | 13 | . | . | 19 | . | . | .
COC(=O)CC1COc2ccccc2N1S(=O)(=O)c1ccc(Br)cc1 (configuration not stated) | 5 | -11 | -2 | -9 | -8 | -2 | . | .
COc1ccc(N2CCN(C(=O)Cc3ccc(S(=O)(=O)N4CCOCC4)s3)CC2)cc1 | -7 | -34 | 2 | -3 | 6 | 1 | . | .
COc1cccc(N(C(=O)c2ccco2)c2nc(-c3sc(NC(=O)c4ccco4)nc3C)cs2)c1 | 6 | 74* | -2 | 45 | -55 | -2 | 49* | 62*
